# Calls of active or inactive are those of the source.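 The calls were made as follows, unless noted: active = compounds giving at least 50% inhibition in the cell-based MKP-3 phosphatase rescue imaging test; inactive = the rest.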
# How the values were obtained:
# [1] = inhibitors of TNFa-induced NFkB p65 translocation, primary screen, imaging, HUVEC, MLSMR starter and 10KST1 sets (AID 438;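 active = inhibition above 20% together with a positive visual image hit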;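 also: compound added about 3h40 before a 20 min TNFalpha stimulation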;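 as to inhibition: signal is the nuclear over cytoplasmic p65 intensity ratio per well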); settings: HUVEC TNFa-induced p65 nuclear translocation; cell count: measured here: nuclei count (cytotoxicity indicator), at 2.08 µM; inhibition: at 2 µM, stronger effect = higher value, 0% TNFa-plus-vehicle, 100% no-TNFa wells
# [2] = inhibitors of E-selectin induction by TNFa, primary screen, imaging, HUVEC, immunofluorescence, MLSMR starter and 10KST1 sets (AID 487;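 active = visually confirmed hit in the image check and inhibition above 20%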;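 as to inhibition: signal is fraction of cell area covered by stained E-selectin grains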;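 as to nuclei count: 100% = median nuclei count of all wells on the same plate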); settings: HUVEC TNFalpha-induced E-selectin immunofluorescence imaging, at 2 µM; inhibition: stronger effect = higher value; nuclei count: measured here: cell number, toxicity
# [3] = DUSP6 inhibitors restoring Erk phosphorylation by chemical complementation, primary imaging in DUSP6-transfected HeLa (AID 609); settings: HeLa MKP-3 transfected, phospho-Erk imaging KS statistic, at 10 µM, cells stimulated with TPA for 15 min;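 as to inhibition: phospho-Erk level distribution per well compared with pooled transfected vehicle control wells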
# [4] = target: Dual specificity protein phosphatase 6 (Homo sapiens) (UniProt Q16828); experiment: as above; settings: HeLa MKP-3 transfected, phospho-Erk imaging KS statistic; at 10 µM; stronger effect = higher value; cells stimulated with TPA for 15 min
# [5] = target: Voltage-gated potassium channel subunit beta-2 (Rattus norvegicus) (UniProt P62483); experiment: KvBeta enzyme negative modulators, primary screen, biochemical, NADPH fluorescence (AID 622;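 active = fluorescence slope higher than the sample average by over 3 SD, cut at about -0.22 in these data, passing the limit was not always enough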;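 also: slope of raw intensity against log time taken from 70 to 1610 s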); settings: recombinant KvBeta, 4-cyanobenzaldehyde reduction, at 10 µM, stronger effect = higher value
# [6] = target: Voltage-gated potassium channel subunit beta-2 (Rattus norvegicus) (UniProt P62483); experiment: KvBeta positive modulators, primary screen, biochemical, NADPH fluorescence (AID 623;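 active = NADPH fluorescence slope more negative than the mean of all samples by about 3 SD, 99.7% confidence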;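 also: fluorescence intensity change per second fitted from 20 to 320 s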); settings: Recombinant KvBeta, NADPH fluorescence decrease slope, 10 min; at 10 µM; stronger effect = lower value
# [7] = target: Alpha-2C adrenergic receptor (Homo sapiens) (UniProt P18825); experiment: modulators of alpha2C/GIRK thallium flux, primary screen, cell-based, HEK293 alpha2C/GIRK1/2 (AID 624;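 active = fluorescence slope after compound addition differing from the mean of all screened samples at 99.7% confidence, in either direction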;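 also: slope of fluorescence ratio to pre-addition baseline per second over 15 to 24 s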); settings: thallium flux BTC fluorescence, at 10 µM, actives lie on both sides
# [8] = inhibitors of larval lipid processing in zebrafish, primary screen, whole organism, PED6 fluorescence, gall bladder and intestine (AID 686;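 active = a full or partial loss of lipid-probe fluorescence in the fish gall bladder, intestine or both, judged by eye; inactive = no fluorescence loss, or compound toxic to the fish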;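 also: larvae 5 to 7 days old with five fish per well; signal comes from phospholipase A2 cleavage of quenched PED6 carried via bile; overnight exposure to compound and PED6 before scoring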); settings: Zebrafish larvae PED6 lipid processing, fluorescence scoring; screened at 20 µM (by protocol)
# Method in brief: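 Doses: 20 µM single dose. Test system: live zebrafish larvae aged 5-7 days, whole organism. Quantity: five larvae per well. Measured by: By-eye fluorescence microscopy. Reagent: ingested quenched lipid PED6 at 100 nM. Read-out: visual per-well fluorescence inhibition score. Times: overnight exposure of larvae to compound plus PED6.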
# [9] = inhibitors of Chlamydomonas gravitaxis, primary screen, whole organism, Chlamydomonas reinhardtii, WT vs cilia-less mutant, absorbance, 96-well (AID 463189;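 active = inhibition at or above 50% relative to wild type and mutant plate controls; inactive = inhibition below 50%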;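 also: 0% = wild type cc124 cells in DMSO and 100% = ciliumless bld1 mutant cells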); settings: OD600 absorbance, 2 days, at 10 µM, stronger effect = higher value
# [10] = measured here: cell density z-score
# [11] = measured here: nuclear c-Myc green intensity z-score
# [12] = measured here: nuclear pErk red intensity z-score, stronger effect = higher value
# Chain of Alpha-2C adrenergic receptor (Homo sapiens) (P18825 whole entry, looked up): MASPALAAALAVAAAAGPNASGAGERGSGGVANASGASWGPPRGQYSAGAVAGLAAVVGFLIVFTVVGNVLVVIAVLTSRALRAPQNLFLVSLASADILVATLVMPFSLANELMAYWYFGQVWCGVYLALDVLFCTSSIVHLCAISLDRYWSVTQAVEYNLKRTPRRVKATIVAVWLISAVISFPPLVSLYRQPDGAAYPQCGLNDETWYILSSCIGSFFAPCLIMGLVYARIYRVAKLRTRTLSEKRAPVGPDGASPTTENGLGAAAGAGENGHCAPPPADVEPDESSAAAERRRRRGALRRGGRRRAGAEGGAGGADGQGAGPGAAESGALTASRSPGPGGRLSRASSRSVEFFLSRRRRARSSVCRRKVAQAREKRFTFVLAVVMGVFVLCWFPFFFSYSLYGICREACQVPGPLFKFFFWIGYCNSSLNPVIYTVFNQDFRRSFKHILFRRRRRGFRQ
# Chain of Dual specificity protein phosphatase 6 (Homo sapiens) (Q16828 whole entry, looked up): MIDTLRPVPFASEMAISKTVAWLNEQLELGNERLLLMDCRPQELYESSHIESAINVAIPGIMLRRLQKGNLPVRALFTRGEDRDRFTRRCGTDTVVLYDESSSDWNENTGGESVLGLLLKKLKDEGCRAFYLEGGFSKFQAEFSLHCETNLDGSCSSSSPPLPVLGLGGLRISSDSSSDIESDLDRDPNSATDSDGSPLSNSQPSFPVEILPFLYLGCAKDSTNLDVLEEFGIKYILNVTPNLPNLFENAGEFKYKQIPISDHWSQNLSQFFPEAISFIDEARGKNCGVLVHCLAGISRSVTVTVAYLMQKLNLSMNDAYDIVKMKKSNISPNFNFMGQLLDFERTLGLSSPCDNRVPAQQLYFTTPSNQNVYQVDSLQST
# Chain of Voltage-gated potassium channel subunit beta-2 (Rattus norvegicus) (P62483 whole entry, looked up): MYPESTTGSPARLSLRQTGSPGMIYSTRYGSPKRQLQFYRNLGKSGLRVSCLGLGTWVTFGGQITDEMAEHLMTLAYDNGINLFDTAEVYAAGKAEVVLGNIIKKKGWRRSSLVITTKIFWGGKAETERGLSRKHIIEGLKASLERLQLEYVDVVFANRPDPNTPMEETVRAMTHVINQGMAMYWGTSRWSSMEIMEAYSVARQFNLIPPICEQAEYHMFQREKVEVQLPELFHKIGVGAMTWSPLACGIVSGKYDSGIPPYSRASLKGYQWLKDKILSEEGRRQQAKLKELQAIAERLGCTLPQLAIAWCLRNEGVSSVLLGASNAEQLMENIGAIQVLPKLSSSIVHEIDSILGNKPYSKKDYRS
SMILES,cell count [1],inhibition [1],inhibition [2],nuclei count [2] [%],"z-score [3, 10]","z-score [3, 11]","z-score [3, 12]",inhibition [4],fluorescence slope [5],NADPH fluorescence slope [6],slope [7],outcome [8],inhibition [9]
Cc1cc(C)c(C#N)c(SCC(=O)N2CCN(Cc3ccccc3)CC2)n1,660,-29% (inactive),-68.1% (inactive),173,-1.99,0.41,1.64,-7.28% (inactive),-0.419 (inactive),-3.2e-05 (inactive),0.00644 (inactive),inactive,8.58% (inactive)
CCNc1nc(NC(C)C)nc(N(C#N)C(C)C(=O)N(C)C)n1 (stereo not given),330,-31.8% (inactive),-39.6% (inactive),134,-0.102,-1.64,0.749,-12.3% (inactive),-0.445 (inactive),-0.000124 (inactive),0.00585 (inactive),inactive,19.9% (inactive)
O=C1OC(Nc2ccc(Br)cn2)c2ccccc21 (stereo not given),388,2.6% (inactive),47.2% (inactive),94.3,-0.833,-0.569,0.497,-8.27% (inactive),-0.44 (inactive),-1.7e-06 (inactive),0.00494 (inactive),inactive,-9.02% (inactive)
N/C(=N\c1nc2ccccc2o1)NC(=O)c1ccccc1NC(=O)c1ccccc1,614,5.2% (inactive),-20.4% (inactive),160,1.3,-0.342,-0.375,2.46% (inactive),-0.361 (inactive),-2e-05 (inactive),0.0114 (inactive),inactive,9.27% (inactive)
CCCCCSc1nc(O)cc(=O)[nH]1,366,-1.9% (inactive),-61.7% (inactive),116,-1.75,1.21,0.475,-0.624% (inactive),-0.395 (inactive),1.3e-05 (inactive),0.00579 (inactive),inactive,-10.7% (inactive)
CCCOc1cc(CN2CCCCC2)cc(C(C)=O)c1,662,-7.2% (inactive),-40.5% (inactive),182,0.934,-0.767,0.549,15.1% (inactive),-0.493 (inactive),-6.5e-05 (inactive),0.00496 (inactive),inactive,3.11% (inactive)
Cc1csc2nc(CSc3nc4ccccc4o3)cn12,402,-8.4% (inactive),-53.8% (inactive),108,0.0403,1.14,-0.0493,3.56% (inactive),-0.545 (inactive),-5.7e-05 (inactive),0.00434 (inactive),inactive,5.29% (inactive)
CCOC(=O)CC(=O)CSc1nc(N)c(C#N)c(-c2ccc(Cl)cc2)c1C#N,405,-9.9% (inactive),-43.1% (inactive),99.2,1.08,-0.959,-2.04,-6.48% (inactive),-0.318 (inactive),1.7e-05 (inactive),0.00603 (inactive),inactive,-7.76% (inactive)
c1coc(-c2nnc3sc(Cc4cccs4)nn23)c1,593,-3.5% (inactive),60.4% (inactive),98.5,0.488,-1.26,-0.189,-13.3% (inactive),-0.5 (inactive),-4.8e-06 (inactive),0.00451 (inactive),inactive,5.83% (inactive)
CN1CCN(CC(=O)Nc2nc(-c3ccccc3)cs2)CC1,667,-3.3% (inactive),-41.9% (inactive),149,-1.89,1.19,0.906,0.671% (inactive),-0.462 (inactive),-0.000262 (inactive),0.0053 (inactive),inactive,8.3% (inactive)
O=C(c1cccs1)N1CCC(N2CCN(c3ccccc3)CC2)CC1,390,-7.3% (inactive),-50.1% (inactive),119,0.783,0.365,-0.94,11.3% (inactive),-0.378 (inactive),-1.9e-05 (inactive),0.00799 (inactive),inactive,43.7% (inactive)
O=C(O)C1CCCCN1S(=O)(=O)c1cccc2nsnc12 (stereo not given),488,9.4% (inactive),-8.1% (inactive),93.9,-0.854,0.334,-0.543,-6.06% (inactive),-0.498 (inactive),-3.9e-05 (inactive),0.0076 (inactive),inactive,-16.5% (inactive)
Cc1ccc(OCc2nnc(NC(=O)c3ccco3)s2)c(C)c1,438,-7.3% (inactive),15.6% (inactive),106,-0.686,-0.603,0.0542,-1.12% (inactive),-0.308 (inactive),-1.3e-05 (inactive),0.00608 (inactive),inactive,-4.85% (inactive)
CCOC(=O)C1=C(C)NC(SCC(=O)Nc2nc(C)cs2)=C(C#N)C1c1cccs1 (stereo not given),540,-13.4% (inactive),-57.8% (inactive),106,1.78,-0.812,-0.565,-7.28% (inactive),-0.472 (inactive),6.5e-06 (inactive),0.006 (inactive),inactive,2.72% (inactive)
CC1CN(C2CCN(C(=O)c3ccccc3Cl)CC2)CC(C)O1 (stereo not given),445,-0.2% (inactive),-214% (inactive),151,-0.321,-1.49,-0.453,-5.62% (inactive),-0.348 (inactive),-1.1e-05 (inactive),0.00459 (inactive),inactive,0.742% (inactive)
CCOC(=O)c1c(C)n(C)c2ccc(OC)c(NC(=O)c3cccs3)c12,361,-4.3% (inactive),-0.3% (inactive),151,-1.28,0.0285,0.397,-4.59% (inactive),-0.424 (inactive),-0.00012 (inactive),0.00568 (inactive),inactive,-6.67% (inactive)
Cc1ccc2[nH]c3c(c2c1)CCCC3C(N)=O (stereo not given),548,-27.5% (inactive),-103% (inactive),183,-1.12,0.929,-1.27,-16.8% (inactive),-0.508 (inactive),-2.9e-05 (inactive),0.00527 (inactive),inactive,3.14% (inactive)
COc1ccc(-c2cc3nc4n(c(=O)c3s2)CCOC4)cc1,561,-7.1% (inactive),30.7% (inactive),157,-0.862,-0.643,-0.319,-5.26% (inactive),-0.185 (inactive),-1.6e-05 (inactive),0.0053 (inactive),inactive,7.02% (inactive)
CCOC(=O)N1CC=C2C(C#N)=C(N)C(C#N)(C#N)[C@H](c3cccs3)[C@H]2C1,664,-14.7% (inactive),44.9% (inactive),144,0.0987,-0.332,-1.22,11% (inactive),-0.367 (inactive),-2e-05 (inactive),0.00502 (inactive),inactive,26.4% (inactive)
CC(=O)c1cc(CN2CCCCC2)cc(OC(C)C)c1,667,-6.7% (inactive),-53.2% (inactive),172,0.66,-1.57,1.24,-3.98% (inactive),-0.505 (inactive),-5.3e-05 (inactive),0.00431 (inactive),inactive,10.4% (inactive)
COCc1[nH]nc2c1C(c1ccccc1OC)C(C#N)=C(N)O2 (stereo not given),633,-4.1% (inactive),27.6% (inactive),101,0.246,0.997,-0.624,-7.28% (inactive),-0.488 (inactive),-1.1e-05 (inactive),0.00544 (inactive),inactive,31.9% (inactive)
CCOC(=O)c1ccc(NC(=O)Cn2nnc3ccccc32)cc1,333,-8.2% (inactive),-17.3% (inactive),84.8,0.667,0.595,-0.72,7.48% (inactive),-0.538 (inactive),-0.000163 (inactive),0.0051 (inactive),inactive,37.7% (inactive)
CC(C)(C)n1nnc(CCc2nnn(C(C)(C)C)n2)n1,276,-17.8% (inactive),-32.2% (inactive),104,0.0896,1.07,-0.74,10.5% (inactive),-0.44 (inactive),-0.000126 (inactive),0.00595 (inactive),inactive,-11.8% (inactive)
CCCCOc1ccc(C2CC(=O)N(C)C2=O)cc1 (stereo not given),641,-9.7% (inactive),63.8% (inactive),175,-0.371,-0.965,1.92,7.48% (inactive),-0.516 (inactive),-6.5e-05 (inactive),0.00432 (inactive),inactive,3.29% (inactive)
N#CC12CCCCC1CC1CCCCC1(C#N)N2Cc1cccnc1 (stereo not given),364,-10.3% (inactive),3.8% (inactive),97.2,1.59,-0.921,-1.61,17% (inactive),-0.557 (inactive),-6.5e-05 (inactive),0.00335 (inactive),inactive,44.6% (inactive)

# Source: PubChem BioAssay
